According to ChEMBL document CHEMBL3603780, “Discovery of thieno[3,2-c]pyridin-4-amines as novel Bruton's tyrosine kinase (BTK) inhibitors” (Bioorg Med Chem, 2015):
Values belong to the compound of their own block, whether it stands above or below them.

What was measured:
[1] = target: Tyrosine-protein kinase BTK (Homo sapiens, UniProt Q06187); experiment: Inhibition of human recombinant BTK incubated for 5 mins by HTRF kinase assay
[2] = target: T1, Tyrosine-protein kinase JAK3 (Homo sapiens, UniProt P52333); experiment: Inhibition of JAK3 (unknown origin) using poly (Glu-Tyr, 4:1) substrate incubated for 60 mins by ELISA method
T1 sequence (P52333 whole entry): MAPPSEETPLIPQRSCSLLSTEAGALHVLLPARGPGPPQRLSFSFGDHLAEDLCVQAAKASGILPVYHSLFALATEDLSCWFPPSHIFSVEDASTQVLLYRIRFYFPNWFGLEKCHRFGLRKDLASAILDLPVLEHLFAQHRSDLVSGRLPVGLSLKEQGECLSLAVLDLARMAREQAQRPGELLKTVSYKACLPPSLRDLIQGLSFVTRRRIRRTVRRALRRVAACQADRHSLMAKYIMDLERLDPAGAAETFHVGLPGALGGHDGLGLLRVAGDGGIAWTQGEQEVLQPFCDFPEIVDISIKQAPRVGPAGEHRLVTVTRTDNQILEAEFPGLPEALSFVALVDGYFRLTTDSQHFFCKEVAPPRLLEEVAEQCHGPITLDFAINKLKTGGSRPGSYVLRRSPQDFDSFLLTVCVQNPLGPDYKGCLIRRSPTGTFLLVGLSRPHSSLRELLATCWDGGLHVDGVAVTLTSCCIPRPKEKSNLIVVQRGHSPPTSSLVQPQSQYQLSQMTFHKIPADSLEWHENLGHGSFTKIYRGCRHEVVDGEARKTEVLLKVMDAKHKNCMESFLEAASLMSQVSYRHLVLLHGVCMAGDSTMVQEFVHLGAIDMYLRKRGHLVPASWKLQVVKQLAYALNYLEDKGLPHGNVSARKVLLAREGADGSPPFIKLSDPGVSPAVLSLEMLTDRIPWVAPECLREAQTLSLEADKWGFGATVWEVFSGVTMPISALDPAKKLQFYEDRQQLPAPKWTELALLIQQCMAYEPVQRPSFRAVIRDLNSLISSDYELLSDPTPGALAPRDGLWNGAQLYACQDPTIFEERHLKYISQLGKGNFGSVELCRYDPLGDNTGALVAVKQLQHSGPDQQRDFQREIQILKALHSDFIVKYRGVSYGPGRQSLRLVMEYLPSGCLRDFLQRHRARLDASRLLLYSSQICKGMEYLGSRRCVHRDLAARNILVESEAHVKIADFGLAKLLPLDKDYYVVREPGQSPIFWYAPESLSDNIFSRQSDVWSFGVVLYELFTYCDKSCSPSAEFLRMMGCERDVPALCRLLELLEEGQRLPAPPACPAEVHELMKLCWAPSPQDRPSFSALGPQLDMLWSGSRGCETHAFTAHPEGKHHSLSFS
Procedure, shortened: (§1)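 ELISA on wells precoated overnight at 37 °C with 0.2 mg/mL poly(Glu-Tyr, 4:1). Kinase and 0.01 mmol/L ATP in reaction medium, plus inhibitor at various concentrations in 1% DMSO, were reacted for 60 min at 37 °C. Anti-phosphotyrosine antibody and HRP anti-mouse IgG followed, with TMB read-out stopped by 2 M H2SO4 and OD at 450 nm. IC50 came from regression of concentration/inhibition data.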

[3] = target: Vascular endothelial growth factor receptor 2 (Homo sapiens, UniProt P35968); experiment: Inhibition of KDR (unknown origin) using poly (Glu-Tyr, 4:1) substrate incubated for 60 mins by ELISA method; procedure, shortened: as §1
[4] = target: Hepatocyte growth factor receptor (Homo sapiens, UniProt P08581); experiment: Inhibition of c-MET (unknown origin) using poly (Glu-Tyr, 4:1) substrate incubated for 60 mins by ELISA method; procedure, shortened: as §1
[5] = target: Tyrosine-protein kinase JAK2 (Homo sapiens, UniProt O60674); experiment: Inhibition of JAK2 (unknown origin) using poly (Glu-Tyr, 4:1) substrate incubated for 60 mins by ELISA method; procedure, shortened: as §1
[6] = Cmax in Sprague-Dawley rat at 2.5 mg/kg, iv by LC-MS/MS method; format: ADME, organism-based; set-up: dose 2.5 mg/kg, route intravenous; conditions: in vivo
Procedure, shortened: (§2)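 Male SD rats, 3 per route (180-240 g), dosed 2.5 mg/kg iv or 10 mg/kg po at 5 mL/kg. Blood was sampled from 2 min to 24 h, centrifuged at 4000 rpm for 5 min at 4 °C and protein-precipitated. Plasma was quantified by LC/MS/MS in SRM mode with an internal standard. PK parameters came from noncompartmental analysis.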

[7] = AUC (0 to t) in Sprague-Dawley rat at 2.5 mg/kg, iv by LC-MS/MS method; format: ADME, organism-based; conditions: in vivo; procedure, shortened: as §2
[8] = Apparent volume of distribution in Sprague-Dawley rat at 2.5 mg/kg, iv by LC-MS/MS method; format: ADME, organism-based; conditions: in vivo, read-out: Vz; procedure, shortened: as §2
[9] = Clearance in Sprague-Dawley rat at 2.5 mg/kg, iv by LC-MS/MS method; format: ADME, organism-based; conditions: in vivo; procedure, shortened: as §2
[10] = Mean residence time in Sprague-Dawley rat at 2.5 mg/kg, iv by LC-MS/MS method; format: ADME, organism-based; conditions: in vivo; procedure, shortened: as §2
[11] = Half life in Sprague-Dawley rat at 2.5 mg/kg, iv by LC-MS/MS method; format: ADME, organism-based; conditions: in vivo; procedure, shortened: as §2
[12] = Tmax in Sprague-Dawley rat at 2.5 mg/kg, iv by LC-MS/MS method; format: ADME, organism-based; conditions: in vivo; procedure, shortened: as §2
[13] = Cmax in Sprague-Dawley rat at 10 mg/kg, po by LC-MS/MS method; format: ADME, organism-based; set-up: dose 10 mg/kg, route oral; conditions: in vivo; procedure, shortened: as §2
[14] = AUC (0 to t) in Sprague-Dawley rat at 10 mg/kg, po by LC-MS/MS method; format: ADME, organism-based; conditions: in vivo; procedure, shortened: as §2
[15] = system: Rattus norvegicus; experiment: Apparent volume of distribution in Sprague-Dawley rat at 10 mg/kg, po by LC-MS/MS method; format: ADME, organism-based; conditions: in vivo; procedure, shortened: as §2
[16] = Clearance in Sprague-Dawley rat at 10 mg/kg, po by LC-MS/MS method; format: ADME, organism-based; conditions: in vivo; procedure, shortened: as §2
[17] = Mean residence time in Sprague-Dawley rat at 10 mg/kg, po by LC-MS/MS method; format: ADME, organism-based; conditions: in vivo; procedure, shortened: as §2
[18] = Half life in Sprague-Dawley rat at 10 mg/kg, po by LC-MS/MS method; format: ADME, organism-based; conditions: in vivo; procedure, shortened: as §2
[19] = Tmax in Sprague-Dawley rat at 10 mg/kg, po by LC-MS/MS method; format: ADME, organism-based; conditions: in vivo; procedure, shortened: as §2
[20] = Oral bioavailability in Sprague-Dawley rat at 10 mg/kg by LC-MS/MS method; format: ADME, organism-based; conditions: in vivo; procedure, shortened: as §2

Sequence of Tyrosine-protein kinase BTK (Q06187 whole entry): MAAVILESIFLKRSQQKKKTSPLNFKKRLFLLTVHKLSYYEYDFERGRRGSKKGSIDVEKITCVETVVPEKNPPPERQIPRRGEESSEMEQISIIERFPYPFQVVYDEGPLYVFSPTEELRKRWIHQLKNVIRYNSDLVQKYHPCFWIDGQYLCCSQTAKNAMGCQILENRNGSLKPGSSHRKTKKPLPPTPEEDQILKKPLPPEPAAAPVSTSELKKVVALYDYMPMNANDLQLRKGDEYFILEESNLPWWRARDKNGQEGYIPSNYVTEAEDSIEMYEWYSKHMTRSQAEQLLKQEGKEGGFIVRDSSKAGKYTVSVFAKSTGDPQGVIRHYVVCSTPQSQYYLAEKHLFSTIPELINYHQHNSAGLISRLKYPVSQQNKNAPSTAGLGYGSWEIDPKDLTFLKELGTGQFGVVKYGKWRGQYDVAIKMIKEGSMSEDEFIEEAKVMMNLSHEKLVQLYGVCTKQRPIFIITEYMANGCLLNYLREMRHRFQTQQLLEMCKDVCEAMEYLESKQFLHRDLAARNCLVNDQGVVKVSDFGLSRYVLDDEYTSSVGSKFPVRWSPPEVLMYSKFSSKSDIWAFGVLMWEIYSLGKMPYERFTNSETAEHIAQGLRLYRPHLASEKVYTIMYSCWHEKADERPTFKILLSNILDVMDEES
Sequence of Hepatocyte growth factor receptor (P08581 whole entry): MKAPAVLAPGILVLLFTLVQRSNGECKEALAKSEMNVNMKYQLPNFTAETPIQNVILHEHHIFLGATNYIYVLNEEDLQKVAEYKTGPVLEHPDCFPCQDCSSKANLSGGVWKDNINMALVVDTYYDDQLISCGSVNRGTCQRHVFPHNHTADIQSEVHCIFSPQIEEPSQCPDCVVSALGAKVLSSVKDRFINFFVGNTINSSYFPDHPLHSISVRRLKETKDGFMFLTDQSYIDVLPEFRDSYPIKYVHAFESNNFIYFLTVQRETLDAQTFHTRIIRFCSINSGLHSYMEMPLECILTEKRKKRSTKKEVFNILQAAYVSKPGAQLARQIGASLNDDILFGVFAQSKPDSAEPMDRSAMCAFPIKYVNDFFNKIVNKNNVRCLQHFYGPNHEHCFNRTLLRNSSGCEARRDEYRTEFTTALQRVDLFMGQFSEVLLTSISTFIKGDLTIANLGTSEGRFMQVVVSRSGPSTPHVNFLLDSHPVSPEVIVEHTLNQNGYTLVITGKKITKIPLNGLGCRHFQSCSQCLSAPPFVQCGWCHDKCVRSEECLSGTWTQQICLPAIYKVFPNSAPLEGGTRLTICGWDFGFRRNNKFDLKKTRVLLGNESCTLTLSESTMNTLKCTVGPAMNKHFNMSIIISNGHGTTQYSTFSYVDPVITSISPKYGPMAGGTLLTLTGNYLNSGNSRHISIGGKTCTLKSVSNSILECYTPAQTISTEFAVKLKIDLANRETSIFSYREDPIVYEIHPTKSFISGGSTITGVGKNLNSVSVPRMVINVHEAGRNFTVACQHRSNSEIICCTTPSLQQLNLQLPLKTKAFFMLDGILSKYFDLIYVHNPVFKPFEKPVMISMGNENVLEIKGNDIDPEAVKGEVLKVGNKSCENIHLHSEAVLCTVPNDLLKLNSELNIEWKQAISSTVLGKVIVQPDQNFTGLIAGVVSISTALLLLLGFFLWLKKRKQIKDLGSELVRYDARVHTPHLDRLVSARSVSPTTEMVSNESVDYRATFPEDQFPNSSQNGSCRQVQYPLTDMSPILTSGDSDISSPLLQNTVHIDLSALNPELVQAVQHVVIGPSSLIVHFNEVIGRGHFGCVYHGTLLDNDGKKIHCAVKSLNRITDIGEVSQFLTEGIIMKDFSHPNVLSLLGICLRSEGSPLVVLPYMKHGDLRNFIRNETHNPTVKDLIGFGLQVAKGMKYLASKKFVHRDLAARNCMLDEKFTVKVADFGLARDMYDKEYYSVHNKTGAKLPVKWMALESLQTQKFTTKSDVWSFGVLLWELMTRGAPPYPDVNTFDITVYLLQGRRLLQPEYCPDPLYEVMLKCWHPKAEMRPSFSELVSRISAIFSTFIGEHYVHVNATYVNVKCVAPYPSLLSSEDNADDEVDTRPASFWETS
Sequence of Vascular endothelial growth factor receptor 2 (P35968 whole entry): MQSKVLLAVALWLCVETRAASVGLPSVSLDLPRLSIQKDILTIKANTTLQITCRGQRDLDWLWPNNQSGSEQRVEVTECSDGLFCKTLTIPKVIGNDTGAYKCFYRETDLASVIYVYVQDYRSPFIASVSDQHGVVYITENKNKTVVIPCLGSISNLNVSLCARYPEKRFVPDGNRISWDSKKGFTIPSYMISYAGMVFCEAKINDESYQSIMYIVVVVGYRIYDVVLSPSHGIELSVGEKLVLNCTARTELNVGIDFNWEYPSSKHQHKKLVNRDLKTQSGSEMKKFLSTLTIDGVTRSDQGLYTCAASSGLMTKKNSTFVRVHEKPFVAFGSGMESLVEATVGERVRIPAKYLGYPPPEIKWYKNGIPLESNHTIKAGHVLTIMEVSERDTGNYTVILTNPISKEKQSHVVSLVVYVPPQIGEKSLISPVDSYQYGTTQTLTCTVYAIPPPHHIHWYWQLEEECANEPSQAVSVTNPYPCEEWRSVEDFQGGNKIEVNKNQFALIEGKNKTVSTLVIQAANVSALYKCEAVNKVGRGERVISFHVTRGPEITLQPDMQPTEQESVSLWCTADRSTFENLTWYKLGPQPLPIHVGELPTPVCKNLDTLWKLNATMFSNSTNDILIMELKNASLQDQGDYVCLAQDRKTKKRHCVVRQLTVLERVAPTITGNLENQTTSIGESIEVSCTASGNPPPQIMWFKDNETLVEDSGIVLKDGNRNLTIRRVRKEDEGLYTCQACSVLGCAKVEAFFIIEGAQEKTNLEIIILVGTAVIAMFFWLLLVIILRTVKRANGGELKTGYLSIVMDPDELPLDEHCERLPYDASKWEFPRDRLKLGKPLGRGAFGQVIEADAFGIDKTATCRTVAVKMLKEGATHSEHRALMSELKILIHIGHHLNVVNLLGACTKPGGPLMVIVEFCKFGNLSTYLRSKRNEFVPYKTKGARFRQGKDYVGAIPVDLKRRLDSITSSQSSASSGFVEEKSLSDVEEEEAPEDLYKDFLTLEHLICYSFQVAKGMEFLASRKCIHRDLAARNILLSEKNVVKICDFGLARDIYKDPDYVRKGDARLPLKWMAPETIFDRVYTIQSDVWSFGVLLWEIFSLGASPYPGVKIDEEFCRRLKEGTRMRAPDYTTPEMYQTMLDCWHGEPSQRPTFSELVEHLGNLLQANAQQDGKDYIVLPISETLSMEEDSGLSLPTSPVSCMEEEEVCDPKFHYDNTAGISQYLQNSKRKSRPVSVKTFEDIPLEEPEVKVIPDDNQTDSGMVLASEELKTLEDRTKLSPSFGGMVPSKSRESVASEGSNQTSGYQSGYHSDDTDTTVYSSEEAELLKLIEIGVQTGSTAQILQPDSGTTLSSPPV
Sequence of Tyrosine-protein kinase JAK2 (O60674 whole entry): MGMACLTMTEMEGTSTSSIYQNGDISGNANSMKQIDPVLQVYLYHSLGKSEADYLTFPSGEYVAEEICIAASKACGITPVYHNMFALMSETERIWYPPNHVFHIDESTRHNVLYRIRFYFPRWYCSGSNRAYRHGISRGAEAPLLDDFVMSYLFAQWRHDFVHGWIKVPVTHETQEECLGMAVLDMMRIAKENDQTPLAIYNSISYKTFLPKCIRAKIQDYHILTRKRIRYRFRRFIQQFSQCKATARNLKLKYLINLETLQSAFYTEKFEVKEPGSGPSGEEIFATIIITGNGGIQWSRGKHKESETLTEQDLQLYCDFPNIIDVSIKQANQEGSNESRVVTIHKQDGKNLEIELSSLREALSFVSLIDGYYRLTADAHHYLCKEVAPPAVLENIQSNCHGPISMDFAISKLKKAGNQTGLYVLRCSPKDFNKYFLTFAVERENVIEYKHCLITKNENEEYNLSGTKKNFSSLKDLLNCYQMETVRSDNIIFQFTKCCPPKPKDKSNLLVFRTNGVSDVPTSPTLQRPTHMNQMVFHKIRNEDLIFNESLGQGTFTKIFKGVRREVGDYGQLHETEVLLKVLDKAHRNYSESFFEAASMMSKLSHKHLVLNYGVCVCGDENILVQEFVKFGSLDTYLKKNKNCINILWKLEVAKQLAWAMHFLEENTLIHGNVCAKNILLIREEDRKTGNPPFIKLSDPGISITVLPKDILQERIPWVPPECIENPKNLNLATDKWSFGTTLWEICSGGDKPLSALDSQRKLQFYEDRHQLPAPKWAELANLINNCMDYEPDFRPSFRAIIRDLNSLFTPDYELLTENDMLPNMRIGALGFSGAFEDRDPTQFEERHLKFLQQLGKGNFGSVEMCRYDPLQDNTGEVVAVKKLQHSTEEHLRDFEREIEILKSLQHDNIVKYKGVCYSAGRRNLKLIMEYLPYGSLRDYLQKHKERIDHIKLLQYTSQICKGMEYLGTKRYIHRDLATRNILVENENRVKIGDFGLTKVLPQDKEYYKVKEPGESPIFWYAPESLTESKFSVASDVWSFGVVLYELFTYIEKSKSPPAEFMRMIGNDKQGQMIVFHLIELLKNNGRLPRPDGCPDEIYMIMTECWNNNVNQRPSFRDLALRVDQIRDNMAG

Compound: Cn1cc(-c2cnc(N)c3c(-c4ccc(Oc5ccccc5)cc4)csc23)cn1
IC50 [1]: 0.107 µM
IC50 [2]: > 10 µM
IC50 [3]: 0.343 µM
IC50 [4]: > 10 µM
IC50 [5]: > 10 µM

Compound: COCCCn1cc(-c2cnc(N)c3c(-c4ccc(Oc5ccccc5)cc4)csc23)cn1
IC50 [1]: 0.28 µM

Compound: CC(=O)n1cc(-c2cnc(N)c3c(-c4ccc(Oc5ccccc5)cc4)csc23)cn1
IC50 [1]: 0.454 µM

Compound: CCCCn1cc(-c2cnc(N)c3c(-c4ccc(Oc5ccccc5)cc4)csc23)cn1
IC50 [1]: 0.387 µM

Compound: Nc1ncc(-c2ccco2)c2scc(-c3ccc(Oc4ccccc4)cc3)c12
IC50 [1]: 0.767 µM

Compound: CCn1cc(-c2cnc(N)c3c(-c4ccc(Oc5ccccc5)cc4)csc23)cn1
IC50 [1]: 0.176 µM

Compound: CNC(=O)Cn1cc(-c2cnc(N)c3c(-c4ccc(C(=O)Nc5ccccc5)cc4)csc23)cn1
IC50 [1]: 0.137 µM

Compound: Nc1ncc(C2CC2)c2scc(-c3ccc(Oc4ccccc4)cc3)c12
IC50 [1]: > 10 µM

Compound: CNC(=O)Cn1cc(-c2cnc(N)c3c(-c4cccc(C(=O)Nc5ccccc5)c4)csc23)cn1
IC50 [1]: 0.291 µM

Compound: CNC(=O)Cn1cc(-c2cnc(N)c3c(-c4ccc(NC(=O)c5cccc(Cl)c5)cc4)csc23)cn1
IC50 [1]: 0.409 µM

Compound: CCCCc1cnc(N)c2c(-c3ccc(Oc4ccccc4)cc3)csc12
IC50 [1]: > 10 µM

Compound: CNC(=O)Cn1cc(-c2cnc(N)c3c(-c4ccc(Oc5ccccc5)cc4)csc23)cn1
IC50 [1]: 0.0128 µM
IC50 [2]: > 10 µM
IC50 [3]: 0.284 µM
IC50 [4]: > 10 µM
IC50 [5]: > 10 µM
Cmax [6]: 2.55 µg/mL
AUC(0-t) [7]: 1.46 µg·h/mL
Vd [8]: 0.9 L/kg
clearance [9]: 1.72 L/h/kg
MRT [10]: 25.8 min
half-life [11]: 21.6 min
Tmax [12]: 6.6 min
Cmax [13]: 0.856 µg/mL
AUC(0-t) [14]: 1.37 µg·h/mL
Vz [15]: 13.3206 L/kg
CL/F [16]: 8.67 L/h/kg
MRT [17]: 88.8 min
half-life [18]: 60.6 min
Tmax [19]: 40.2 min
bioavailability [20]: 23.4%

Compound: CN(C)S(=O)(=O)n1cc(-c2cnc(N)c3c(-c4ccc(Oc5ccccc5)cc4)csc23)cn1
IC50 [1]: 0.528 µM

Compound: Cn1cc(-c2cnc(N)c3c(-c4ccc(NC(=O)c5cccc(Cl)c5)cc4)csc23)cn1
IC50 [1]: 0.421 µM

Results, then the compound that gave them:

IC50 [1]: 0.699 µM
Compound: Nc1ncc(-c2cnn(Cc3ccccc3)c2)c2scc(-c3ccc(Oc4ccccc4)cc3)c12

IC50 [1]: 2.3 µM
Compound: Nc1ncc(-c2ccc(N3CCOCC3)cc2)c2scc(-c3ccc(Oc4ccccc4)cc3)c12

IC50 [1]: > 10 µM
Compound: Nc1ncc(-c2ccc(Oc3ccccc3)cc2)c2scc(-c3ccc(Oc4ccccc4)cc3)c12

IC50 [1]: 1.05 µM
Compound: Nc1ncc(-c2cn[nH]c2)c2scc(-c3ccc(Oc4ccccc4)cc3)c12

IC50 [1]: 1.95 µM
Compound: Nc1ncc(-c2ccncc2)c2scc(-c3ccc(Oc4ccccc4)cc3)c12

IC50 [1]: > 10 µM
Compound: COc1ccc2cc(-c3cnc(N)c4c(-c5ccc(Oc6ccccc6)cc5)csc34)ccc2c1

IC50 [1]: > 10 µM
Compound: Nc1ncc(-c2ccccc2)c2scc(-c3ccc(Oc4ccccc4)cc3)c12
